In publication PMC9307089 (Journal of medicinal chemistry, 2021):
pIC50: −log10 of the molar value. Each block holds one compound with its values, some of them ahead of it. Numbered stars: 1 amine (or outer) side, 2 acyl side, 3 side chain; on linkers, the order of the positions; unused ones are H or OH. Bridge positions count the residues as written; N and C are the ends. Square brackets hold non-standard residues; d marks the D form. Peptide text beside a SMILES is read from it. X1 = N=C(N)NCCC[C@H](N[*:1])C(=O)c1nc2ccc(C(=O)[*:2])cc2s1

Legend:
[1] = target: T1, recombinant serine protease domain of HGFA (Homo sapiens, UniProt Q04756); assay: Fluorescent kinetic enzyme inhibition assay, HGFA; assay type: biochemical
T1 sequence (Q04756 408-646 limits assumed): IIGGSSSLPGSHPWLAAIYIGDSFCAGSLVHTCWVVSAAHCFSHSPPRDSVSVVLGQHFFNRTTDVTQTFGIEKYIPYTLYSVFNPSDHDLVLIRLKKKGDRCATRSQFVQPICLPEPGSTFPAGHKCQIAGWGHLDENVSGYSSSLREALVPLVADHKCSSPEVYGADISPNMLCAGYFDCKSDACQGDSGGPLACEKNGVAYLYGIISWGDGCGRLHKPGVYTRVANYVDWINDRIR

matriptase [2] = target: T2, matriptase (Homo sapiens, UniProt Q9Y5Y6); assay: Fluorescent kinetic enzyme inhibition assay, matriptase; assay type: biochemical
T2 sequence (Q9Y5Y6 615-855 limits assumed): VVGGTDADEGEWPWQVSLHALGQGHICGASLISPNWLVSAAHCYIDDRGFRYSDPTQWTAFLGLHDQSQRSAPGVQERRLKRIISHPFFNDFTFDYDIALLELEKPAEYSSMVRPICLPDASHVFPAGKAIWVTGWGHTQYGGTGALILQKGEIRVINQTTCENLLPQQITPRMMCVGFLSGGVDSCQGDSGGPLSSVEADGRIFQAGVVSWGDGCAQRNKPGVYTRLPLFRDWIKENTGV

Factor Xa = Factor Xa (Homo sapiens, UniProt P00742); assay: Chromogenic kinetic enzyme assay, Factor Xa; assay type: biochemical
Factor Xa, sequence (P00742 235-488 limits assumed): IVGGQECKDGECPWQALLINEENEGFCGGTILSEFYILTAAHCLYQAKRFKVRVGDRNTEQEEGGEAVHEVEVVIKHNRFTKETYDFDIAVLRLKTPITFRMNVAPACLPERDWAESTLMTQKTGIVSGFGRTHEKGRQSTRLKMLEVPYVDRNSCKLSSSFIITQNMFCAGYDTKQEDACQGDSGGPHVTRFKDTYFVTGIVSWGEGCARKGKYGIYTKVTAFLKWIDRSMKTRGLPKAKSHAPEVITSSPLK
Factor Xa, sequence (P00742 41-179 partner limits assumed): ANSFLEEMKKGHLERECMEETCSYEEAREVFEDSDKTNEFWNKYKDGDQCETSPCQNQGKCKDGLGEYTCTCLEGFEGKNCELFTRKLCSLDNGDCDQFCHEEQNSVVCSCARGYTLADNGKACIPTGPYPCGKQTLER

thrombin = thrombin (Homo sapiens, UniProt P00734); assay: Chromogenic kinetic enzyme assay, thrombin; assay type: biochemical
[3] = In vitro stability in mouse plasma; assay type: in vitro ADME
[4] = In vitro stability in human plasma; assay type: in vitro ADME
[5] = Mouse plasma protein binding; assay type: in vitro ADME
matriptase [6] = target: T3, matriptase (Homo sapiens, UniProt Q9Y5Y6); assay: Proteolytic processing of recombinant pro-HGF by matriptase; assay type: biochemical; settings: pro-HGF 10 ng, matriptase 1 nM, one hour
T3 sequence (Q9Y5Y6 1-855): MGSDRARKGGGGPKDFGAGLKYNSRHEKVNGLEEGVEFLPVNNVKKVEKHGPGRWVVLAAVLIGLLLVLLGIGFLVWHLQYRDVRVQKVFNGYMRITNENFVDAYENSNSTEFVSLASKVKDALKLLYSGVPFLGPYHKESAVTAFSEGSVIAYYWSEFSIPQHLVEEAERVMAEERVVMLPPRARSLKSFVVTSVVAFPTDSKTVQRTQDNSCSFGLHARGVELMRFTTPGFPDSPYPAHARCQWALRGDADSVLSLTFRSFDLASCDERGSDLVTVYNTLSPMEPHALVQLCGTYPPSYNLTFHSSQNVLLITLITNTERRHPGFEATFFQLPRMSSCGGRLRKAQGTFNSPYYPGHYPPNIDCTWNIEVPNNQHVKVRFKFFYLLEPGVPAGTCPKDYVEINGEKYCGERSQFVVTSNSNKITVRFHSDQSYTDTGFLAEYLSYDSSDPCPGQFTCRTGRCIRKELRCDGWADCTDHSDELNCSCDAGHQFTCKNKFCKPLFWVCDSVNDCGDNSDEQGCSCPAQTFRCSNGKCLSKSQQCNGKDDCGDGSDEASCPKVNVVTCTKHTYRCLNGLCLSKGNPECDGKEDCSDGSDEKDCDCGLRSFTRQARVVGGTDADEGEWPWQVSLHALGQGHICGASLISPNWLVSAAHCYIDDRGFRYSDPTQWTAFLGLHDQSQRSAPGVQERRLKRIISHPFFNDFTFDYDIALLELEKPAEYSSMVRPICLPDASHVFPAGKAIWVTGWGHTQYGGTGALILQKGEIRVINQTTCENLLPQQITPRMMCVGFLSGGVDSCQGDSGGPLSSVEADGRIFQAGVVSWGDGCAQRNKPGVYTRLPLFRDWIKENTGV
Method in brief: (§1)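 Recombinant pro-HGF (10 ng) was incubated 1 h with matriptase (1 nM), hepsin (10 nM) or HGFA (5 nM), with or without test compound. Products were immunoblotted with a polyclonal antibody detecting pro-HGF and the alpha and beta chains of active HGF. Active HGF was run as positive control.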

hepsin = hepsin (Homo sapiens, UniProt P05981); assay: Proteolytic processing of recombinant pro-HGF by hepsin; assay type: biochemical; settings: pro-HGF 10 ng, hepsin 10 nM, one hour
hepsin, sequence (P05981 whole entry): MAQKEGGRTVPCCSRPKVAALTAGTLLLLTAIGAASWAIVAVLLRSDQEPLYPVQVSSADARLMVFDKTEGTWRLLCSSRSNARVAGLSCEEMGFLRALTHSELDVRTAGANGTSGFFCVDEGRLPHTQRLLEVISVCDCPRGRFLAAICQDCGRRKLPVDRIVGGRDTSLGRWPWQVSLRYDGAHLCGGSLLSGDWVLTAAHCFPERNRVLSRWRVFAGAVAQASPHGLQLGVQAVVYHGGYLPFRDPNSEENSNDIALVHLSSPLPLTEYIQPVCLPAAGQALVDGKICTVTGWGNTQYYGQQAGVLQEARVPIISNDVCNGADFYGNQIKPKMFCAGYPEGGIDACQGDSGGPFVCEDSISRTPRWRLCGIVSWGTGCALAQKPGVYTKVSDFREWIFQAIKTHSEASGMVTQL
Method in brief: as §1

HGFA = target: T4, HGFA (Homo sapiens, UniProt Q04756); assay: Proteolytic processing of recombinant pro-HGF by HGFA; assay type: biochemical; settings: pro-HGF 10 ng, HGFA 5 nM, one hour
T4 sequence (Q04756 373-655): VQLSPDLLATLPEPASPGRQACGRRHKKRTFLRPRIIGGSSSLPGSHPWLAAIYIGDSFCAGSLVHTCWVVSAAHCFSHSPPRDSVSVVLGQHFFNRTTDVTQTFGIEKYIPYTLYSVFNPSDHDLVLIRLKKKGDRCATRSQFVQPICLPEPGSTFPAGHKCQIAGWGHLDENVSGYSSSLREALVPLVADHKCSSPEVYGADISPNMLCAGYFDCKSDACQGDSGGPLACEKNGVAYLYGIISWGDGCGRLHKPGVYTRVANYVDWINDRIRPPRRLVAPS
Method in brief: as §1

HCC827 cells = assay: Pro-HGF-mediated wound healing; assay type: cell-based; settings: HCC827, inhibitor 10 μM, 24 h
Method in brief: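 HCC827 monolayers were grown to confluence, serum-starved overnight and scratched. Cells were then pre-incubated 30 min with test compound (10 μM) and stimulated with HGF or pro-HGF for 24 h. Plates were stained with crystal violet and wound closure imaged; data average n=3.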

HCC827 lung cancer cells = assay: Cell viability, pro-HGF-mediated resistance to gefitinib; assay type: cell-based; settings: gefitinib 20 nM, pro-HGF 100 ng/ml, inhibitor 0.1-1 μM, 72 h
Method in brief: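 HCC827 cells (EGFR exon-19 E746–A750 deletion) were exposed to gefitinib (20 nM), with or without pro-HGF (100 ng/ml), and test compound (0.1–1 μM) as indicated. Viability was read by crystal violet staining after 72 h. Data are means ± S.E.M. of n=3–5, analysed by one-way ANOVA with Dunnett's test against cells given gefitinib plus pro-HGF.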

EBC-1 lung cancer cells [7] = assay: Cell viability, pro-HGF-mediated resistance to MET inhibitor JNJ-38877605; assay type: cell-based; settings: JNJ-38877605 25 nM, pro-HGF 100 ng/ml, inhibitor 1 μM, 48 h
Method in brief: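 EBC-1 cells pre-incubated 24 h with pro-HGF (100 ng/ml), with or without test compound (1μM), then treated with MET kinase inhibitor JNJ-38877605 (25nM). Viability read by CellTiterGlo after 48 hrs. Means±S.E.M., n=3. One-way ANOVA with Dunnett's multiple comparison test against JNJ plus pro-HGF treated cells.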

H596 lung cancer cells = assay: Pro-HGF-mediated growth of H596 cells in vitro; assay type: cell-based; settings: pro-HGF 50 ng/ml; JNJ 500 nM, nafamostat […], ZFH7116 10 μM
EBC-1 lung cancer cells [8] = settings: previous finding; cited from earlier work
[9] = Tolerability in mice, daily IP for 7 days; assay type: in vivo
[10] = Mouse pharmacokinetics, IP dosing; settings: IP 20 mg/kg

pIC50 [1]: 5.27
pIC50 (matriptase [2]): 7.96
pIC50 (Factor Xa): 6.93
pIC50 (thrombin): 7.47
half-life [3]: > 4.82 h
half-life [4]: > 4.82 h
Structure (SMILES): CC(=O)N[C@H]1CC(=O)NCCCC[C@@H](C(=O)N[C@@H](CCCNC(=N)N)C(=O)c2nc3ccc(C(=O)N[C@H](C(N)=O)C(C)C)cc3s2)NC(=O)[C@H](CC(C)C)NC1=O [Compound 20, Ac-cyclo(DLK)-R- ketobenzothiazole-V-amide] (Ac-DLK[X1]V-NH2; lactam 1-3)

Structure (SMILES): CC(=O)N[C@@H](CO)C(=O)N[C@@H](CCCCN)C(=O)N[C@@H](CC(C)C)C(=O)N[C@@H](CCCNC(=N)N)C(=O)c1nc2ccc(C(=O)N[C@H](C(N)=O)C(C)C)cc2s1 [Compound 31] (Ac-SKL[X1]V-NH2)
Mouse PPB (% free) [5]: 16.7 % free
inhibition of pro-HGF activation by matriptase (matriptase [6]): potently inhibited
inhibition of pro-HGF activation by hepsin (hepsin): potently inhibited
inhibition of pro-HGF activation by HGFA (HGFA): potently inhibited
pro-HGF-mediated wound closure (HCC827 cells): significantly inhibited
pro-survival effect of pro-HGF in gefitinib-treated HCC827 cells (HCC827 lung cancer cells): blocked the pro-survival effects of pro-HGF
pro-survival activity of pro-HGF in JNJ-38877605-treated EBC-1 cells (EBC-1 lung cancer cells [7]): blocked the pro-survival activity of pro-HGF
pro-HGF-mediated growth of H596 cells (H596 lung cancer cells): blocked the growth-promoting activity of pro-HGF

Structure (SMILES): CC1CN(CC2CCN(Cc3ccccc3)CC2)C(=O)N(c2cccc(C(=N)N)c2)C1.O=C(O)C(F)(F)F (stereo not shown) [SRI31215]
HGF-mediated survival of MET-amplified cancer cells upon MET inhibition (EBC-1 lung cancer cells [8]): inhibited

Structure (SMILES): CC(=O)N[C@H]1CC(=O)NCCCC[C@@H](C(=O)N[C@@H](CCCNC(=N)N)C(=O)c2nc3ccccc3s2)NC(=O)[C@H](CC(C)C)NC1=O [Compound 18, Ac-cyclo(DLK)-R- ketobenzothiazole]
Mouse PPB (% free) [5]: 28.6 % free
inhibition of pro-HGF activation by matriptase (matriptase [6]): potently inhibited
inhibition of pro-HGF activation by hepsin (hepsin): potently inhibited
inhibition of pro-HGF activation by HGFA (HGFA): did not inhibit
pro-HGF-mediated wound closure (HCC827 cells): significantly inhibited
pro-survival activity of pro-HGF in JNJ-38877605-treated EBC-1 cells (EBC-1 lung cancer cells [7]): blocked the pro-survival activity of pro-HGF
tolerated dose [9]: up to 20 mg/kg
AUC in mice (in words) [10]: high
duration of compound exposure above IC50s [10]: 24 h
duration of compound exposure (detectable compound) in plasma ([10]; monitored for 24 h): > 24 h
